The results in this text go back to ChEMBL document CHEMBL3593159, “Identification of 5-nitrofuran-2-amide derivatives that induce apoptosis in triple negative breast cancer cells by activating C/EBP-homologous protein expression” (Bioorg Med Chem, 2015).

Some results are limits rather than exact numbers.

Common to all, as to type: functional
Test [1] has as its system HCC1806. Kind of test: Cytotoxicity against human HCC1806 cells assessed as reduction in cell viability incubated for 3 days by cell-titer-Glo reagent based assay. Conditions: HCC1806, 72 h. Summed up:
(§1)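 Viability by CellTiter-Glo (ATP read-out). Cells plated at 3 × 10³/well in 384-well format overnight, then exposed to compound over a range (0.125–20 µM for initial series) for 3 d in RPMI 1640 with 10% FBS at 37°C, 5% CO₂. IC₅₀ fitted from dose–response curve.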

Test [2] has as its system HCC38. The test can be described thus: Cytotoxicity against human HCC38 cells assessed as reduction in cell viability incubated for 3 days by cell-titer-Glo reagent based assay. Conditions: HCC38, 72 h. A digest of the protocol: as §1
For test [3], the system named is HCC1143. The test can be described thus: Cytotoxicity against human HCC1143 cells assessed as reduction in cell viability incubated for 3 days by cell-titer-Glo reagent based assay. Conditions: HCC1143, 72 h. A digest of the protocol:
as §1

By IC50 is commonly meant the point on the concentration scale where inhibition reaches its midpoint. `CCC1CCN(c2ccc(NC(=O)c3ccco3)cc2Cl)CC1`: in test [1], the IC50 is above 40 µM.
The same measure, in the same setting: next, `CCc1cc(I)ccc1NC(=O)c1ccc([N+](=O)[O-])o1`: 5.5 µM; `COc1ccc(Cl)cc1NC(=O)c1ccc([N+](=O)[O-])o1`: 7 µM; `Cc1cc(NC(=O)c2ccc([N+](=O)[O-])o2)c(C)cc1I`: 3 µM.
On to `O=C(Nc1ccc(N2CCOCC2)c(Cl)c1)c1ccc([N+](=O)[O-])o1`, for which the IC50 in test [1] came to 2.6 µM; in test [2], 2000 nM; in test [3], 2500 nM.
With `CC1CCN(c2ccc(NC(=O)c3ccco3)cc2)CC1`, in test [1], the IC50 is above 40 µM.
Consider `O=C(Nc1ccc(Cl)cc1)c1ccc([N+](=O)[O-])o1`, for which, in test [1], the IC50 stood at 5.1 µM.
Same read-out and setting: to `Cc1ccc(NC(=O)c2ccc([N+](=O)[O-])o2)cc1` belongs 6.7 µM; to `CC(C)Cc1ccccc1NC(=O)c1ccc([N+](=O)[O-])o1`, above 40 µM.
Turning to `Cc1cccc(NC(=O)c2ccc([N+](=O)[O-])o2)c1C`, the IC50 in test [1] came out at 9.7 µM.
With `O=C(Nc1cc(C(F)(F)F)ccc1Cl)c1ccc([N+](=O)[O-])o1`, in test [1], the IC50 came to 5.1 µM.
